High-throughput results from PubChem BioAssay.
Shown are actives, neighbours in structure and some others; about 1.9% of the full set was active somewhere.
Rin1-Abl PPI inh: inhibitors of human Rin1-Abl protein interaction. P00519+Q13671. TR-FRET Rin1/Abl binding, biochemical. AID 588664. hit rate 0.4% among 360,000. inhibition, % at 7.35 µM; in the data active = inhibition above about 5%, passing the limit was not always enough
MBD2 DNA inh: inhibitors of human MBD2 binding to methylated oligonucleotide; Q9UBB5; TR-FRET; inhibition, % at 4.4 µM; hit rate 0.31% among 370,000; AID 686964; in the data active = inhibition above about 13%
LEDGF integ inh: blocks HIV-1 LEDGF/p75-dependent DNA integration | AID 743269 | hit rate 0.64% among 370,000 | TR-FRET IN-LEDGF/p75 DNA integration, Eu/Cy5 | inhibition, % at 3.7 µM;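 active = inhibition above the screen-wide mean plus 3 SD, cut at about 13% in these data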;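 also: signal is the Cy5 over europium emission ratio at 671 and 618 nm; 0% = plate median of compound wells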
TDP2 inh: TDP2 (human) inhibition, absorbance primary screen; recombinant TDP2, T5PNP hydrolysis, p-nitrophenol absorbance 415 nm; O95551; hit rate 0.34% among 370,000; inhibition, % at 12.8 µM;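 active = inhibition above the mean of all tested compounds plus 3 SD, set per campaign, cut at about 25% in these data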;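 also: 0% = DMSO with enzyme and 100% = buffer with substrate but no TDP2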
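System: recombinant human TDP2 / Amount: 120 nM TDP2 per well / Also added: 5 mM T5PNP chromogenic substrate / Doses: 12.8 µM single point, 1% DMSO / Incubation: 2 h at 37 °C / Detection: p-Nitrophenol epi absorbance / Evaluation: % inhibition relative to enzyme-containing and enzyme-free wells / Repeats: singlicate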
UHRF1 MBD2 ctr: blocks human UHRF1 binding to methylated DNA. hit rate 0.75% among 370,000. UHRF1 binding to methylated oligo, TR-FRET. inhibition, % at 4.4 µM; in the data active = inhibition above about 21%;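 also: UHRF1 SRA domain binding a hemimethylated CpG hairpin DNA probe; 0% = median of test compound wells and 100% = reference inhibitor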
Target sequence (Q96T88 whole entry, looked up, the tested form may be a part): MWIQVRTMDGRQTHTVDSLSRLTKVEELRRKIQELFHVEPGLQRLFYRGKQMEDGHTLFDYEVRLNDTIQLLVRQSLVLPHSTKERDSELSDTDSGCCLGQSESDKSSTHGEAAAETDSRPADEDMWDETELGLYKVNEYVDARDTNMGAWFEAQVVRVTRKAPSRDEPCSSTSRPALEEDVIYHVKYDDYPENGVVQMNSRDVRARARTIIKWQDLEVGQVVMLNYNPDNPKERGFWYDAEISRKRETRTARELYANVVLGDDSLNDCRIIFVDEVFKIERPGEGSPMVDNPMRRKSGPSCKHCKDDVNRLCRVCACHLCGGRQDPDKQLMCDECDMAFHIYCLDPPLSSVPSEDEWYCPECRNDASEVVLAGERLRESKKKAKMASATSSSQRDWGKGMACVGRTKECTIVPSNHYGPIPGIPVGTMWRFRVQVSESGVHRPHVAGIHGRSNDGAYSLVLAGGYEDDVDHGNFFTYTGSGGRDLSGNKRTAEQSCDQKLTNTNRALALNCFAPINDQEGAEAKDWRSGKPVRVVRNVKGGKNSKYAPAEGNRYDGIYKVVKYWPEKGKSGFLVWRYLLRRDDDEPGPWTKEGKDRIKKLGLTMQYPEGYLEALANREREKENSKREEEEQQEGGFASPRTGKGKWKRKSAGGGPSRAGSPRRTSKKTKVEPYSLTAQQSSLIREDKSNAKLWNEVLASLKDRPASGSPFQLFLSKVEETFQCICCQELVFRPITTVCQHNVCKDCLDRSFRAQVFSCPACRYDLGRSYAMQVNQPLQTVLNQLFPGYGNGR
IN multimer act: activates HIV-1 integrase multimerization in LEDGF counter-screen. shares compounds with LEDGF integ inh. TR-FRET HIV-1 integrase multimerization, biochemical. activation, % at 7.7 µM. hit rate 17% among 2,000. AID 1053131; in the data active = activation above about 8.9%
TR-FRET interf: TR-FRET optical interference, LEDGF/p75 integration counter-screen; TR-FRET optical interference counterscreen, HIV-1 IN multimerization; 2,000 tested, under 10 active; shares compounds with LEDGF integ inh; inhibition, % at 7.7 µM;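 active = inhibition above the mean over all tested compounds plus 3 SD, which no compound reached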;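 also: 0% = integrase with antibodies and DMSO and 100% = antibodies without integrase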
IN-LEDGF confirm: confirmation of HIV-1 LEDGF/p75-dependent integration inhibitors; hit rate 36% among 2,000; shares compounds with LEDGF integ inh; TR-FRET LEDGF/p75-dependent HIV-1 integration, biochemical; inhibition, % at 3.7 µM; AID 1053136; in the data active = inhibition above about 14%
Active calls of the source: *.

How did Cn1cc(CN2CCN(CC(C)(C)C)C(CCO)C2)c2ccccc21 (configuration not stated) do in these assays?
Rin1-Abl PPI inh: -1.0; MBD2 DNA inh: 1.6; LEDGF integ inh: 1.4; TDP2 inh: -11.4; UHRF1 MBD2 ctr: 0.8

How did CCC(=O)Nc1ncc2c(n1)CC(c1ccco1)CC2=O (configuration not stated) do in these assays?
Rin1-Abl PPI inh: 2.1; MBD2 DNA inh: 1.8; LEDGF integ inh: 18.1*; TDP2 inh: -11.2; UHRF1 MBD2 ctr: 8.1; IN multimer act: 3.2; TR-FRET interf: -11.4; IN-LEDGF confirm: -6.4

Results for CCOC(=O)C1=C(O)/C(=C\c2ccc(CNC(=O)C(=O)Nc3ccccc3)o2)N=C1C ?
Rin1-Abl PPI inh: 1.8; MBD2 DNA inh: 6.1; LEDGF integ inh: 24.6*; TDP2 inh: -0.8; UHRF1 MBD2 ctr: 7.4; IN multimer act: 10.3*; TR-FRET interf: -51.7; IN-LEDGF confirm: 25.8*

What do the screens show for `O=c1cc(CO)oc(C(Nc2ccccn2)c2ccc(F)cc2)c1O` (configuration not stated)?
Rin1-Abl PPI inh: 3.0; MBD2 DNA inh: 9.7; LEDGF integ inh: -6.7; TDP2 inh: 0.8; UHRF1 MBD2 ctr: 4.6

Results for COCCN(CCOC)Cc1c(O)ccc2c1O/C(=C\c1ccc(C)o1)C2=O ?
Rin1-Abl PPI inh: 1.1; MBD2 DNA inh: -0.8; LEDGF integ inh: 40.1*; TDP2 inh: -10.3; UHRF1 MBD2 ctr: 14.3; IN multimer act: 12.6*; TR-FRET interf: -44.9; IN-LEDGF confirm: 14.1*

Results for O=C(CSc1ncccn1)Nc1ncc(C(F)(F)F)cc1Cl ?
Rin1-Abl PPI inh: -2.4; MBD2 DNA inh: -0.9; LEDGF integ inh: 81.6*; TDP2 inh: 3.0; UHRF1 MBD2 ctr: -1.3; IN multimer act: 0.3; TR-FRET interf: -1.2; IN-LEDGF confirm: 3.6

What do the screens show for `Nc1ccc(N2CCN(CCCCN3C(=O)C4CCCN4C3=O)CC2)cc1` (configuration not stated)?
Rin1-Abl PPI inh: -12.3; MBD2 DNA inh: 6.9; LEDGF integ inh: 21.7*; TDP2 inh: 15.0; UHRF1 MBD2 ctr: 9.8; IN multimer act: -2.4; TR-FRET interf: 12.3; IN-LEDGF confirm: -3.6

What do the screens show for `Cc1nnc(N/N=C/c2cc(C)n(-c3ccc(F)cc3)c2C)n1N`?
Rin1-Abl PPI inh: 2.1; MBD2 DNA inh: 1.1; LEDGF integ inh: 45.0*; TDP2 inh: 62.1*; UHRF1 MBD2 ctr: 11.4; IN multimer act: -1.9; TR-FRET interf: 9.6; IN-LEDGF confirm: -2.1

How did CCCCCCCCN1C(=O)[C@@H](CC(=O)N2CCN(C(=O)C3CC3)CC2)C[C@@]2(C(=O)OC)C1=C[C@H](COCc1ccccc1)O[C@@H]2C do in these assays?
MBD2 DNA inh: 2.9; LEDGF integ inh: -1.0; TDP2 inh: 1.6; UHRF1 MBD2 ctr: 0.2

Results for COc1ccc(-c2nnc(-c3cc4ccccc4oc3=O)o2)cc1 ?
Rin1-Abl PPI inh: 3.5; MBD2 DNA inh: 1.6; LEDGF integ inh: 7.9; TDP2 inh: -23.6; UHRF1 MBD2 ctr: 1.7

Results for CCOC(=O)c1cnc(SCC(=O)NNC(=O)c2ccco2)nc1N ?
Rin1-Abl PPI inh: 2.3; MBD2 DNA inh: 5.0; LEDGF integ inh: 72.3*; TDP2 inh: -2.7; UHRF1 MBD2 ctr: -0.2; IN multimer act: 0.6; TR-FRET interf: -2.9; IN-LEDGF confirm: -5.1

What do the screens show for `O=C(Cc1c[nH]c2ccccc12)Nc1ccc(Nc2ccncc2)cc1`?
MBD2 DNA inh: -2.1; LEDGF integ inh: 1.2; TDP2 inh: 0.6; UHRF1 MBD2 ctr: -1.7

What do the screens show for `COc1cc(NC(=O)CN2CCCCCC2)cc(OC)c1`?
Rin1-Abl PPI inh: 1.2; MBD2 DNA inh: -0.4; LEDGF integ inh: 19.3*; TDP2 inh: 2.2; UHRF1 MBD2 ctr: -0.5; IN multimer act: 0.6; TR-FRET interf: -2.2; IN-LEDGF confirm: -11.4

Results for CCN=C1S/C(=C\c2cc(Cl)c(OC)c(OC)c2)C(=O)N1CC ?
Rin1-Abl PPI inh: -0.7; MBD2 DNA inh: 0.7; LEDGF integ inh: 17.4*; TDP2 inh: 3.6; UHRF1 MBD2 ctr: 0.4; IN multimer act: -0.3; TR-FRET interf: 0.9; IN-LEDGF confirm: -10.9

How did CC(=O)N1CCN(c2ccc(NCc3ccco3)cc2)CC1 do in these assays?
Rin1-Abl PPI inh: -3.7; MBD2 DNA inh: -1.0; LEDGF integ inh: 21.4*; TDP2 inh: 8.1; UHRF1 MBD2 ctr: 0.6; IN multimer act: 3.8; TR-FRET interf: -18.9; IN-LEDGF confirm: -5.0

Results for O=C(NC12CC3CC(CC(C3)C1)C2)N1CCN(c2ccccn2)CC1 ?
Rin1-Abl PPI inh: -0.3; MBD2 DNA inh: 3.9; LEDGF integ inh: 49.4*; TDP2 inh: -8.0; UHRF1 MBD2 ctr: -0.5; IN multimer act: -0.2; TR-FRET interf: 1.0; IN-LEDGF confirm: -7.5

What do the screens show for `Cc1ccnc(NS(=O)(=O)c2ccc(NC(=O)c3ccccc3F)cc2)n1`?
Rin1-Abl PPI inh: 0.3; MBD2 DNA inh: -6.1; LEDGF integ inh: 24.6*; TDP2 inh: 5.3; UHRF1 MBD2 ctr: 3.9; IN multimer act: 0.6; TR-FRET interf: -2.0; IN-LEDGF confirm: -3.2

How did O=C(O)c1cc(-c2ccco2)[nH]n1 do in these assays?
Rin1-Abl PPI inh: -1.8; MBD2 DNA inh: 3.4; LEDGF integ inh: 14.5*; TDP2 inh: -1.4; UHRF1 MBD2 ctr: 12.4; IN multimer act: 2.0; TR-FRET interf: -10.1; IN-LEDGF confirm: 3.7

Results for O=C(NC(Cc1ccccc1)C(=O)O)/C(=C\c1ccco1)NC(=O)c1ccc(Br)cc1 (configuration not stated) ?
Rin1-Abl PPI inh: -1.0; MBD2 DNA inh: 1.2; LEDGF integ inh: 22.1*; TDP2 inh: -18.2; UHRF1 MBD2 ctr: 6.9; IN multimer act: 0.5; TR-FRET interf: -2.3; IN-LEDGF confirm: -1.7

What do the screens show for `Cc1ccc(/C=C2\Oc3cc(OCC(=O)NN)ccc3C2=O)o1`?
Rin1-Abl PPI inh: 0.7; MBD2 DNA inh: 2.6; LEDGF integ inh: 20.9*; TDP2 inh: 1.3; UHRF1 MBD2 ctr: 2.2; IN multimer act: 7.9; TR-FRET interf: -28.2; IN-LEDGF confirm: 13.5*

Results for C(=C\c1ccc2nncn2c1)/c1ccccc1 ?
Rin1-Abl PPI inh: -3.6; MBD2 DNA inh: 1.5; LEDGF integ inh: 13.5*; TDP2 inh: 3.3; UHRF1 MBD2 ctr: -3.3; IN multimer act: -4.3; TR-FRET interf: 15.2; IN-LEDGF confirm: 13.1

How did C=CC[C@]1(c2ccccc2)C(=O)N2C[C@H]3CON(C)[C@H]3C[C@H]2c2ccccc21 do in these assays?
MBD2 DNA inh: 0.3; LEDGF integ inh: 6.8; TDP2 inh: 8.0; UHRF1 MBD2 ctr: 1.1

How did CC(=O)c1cc(-c2cccc(Cl)c2O)c(=O)n2c1CCC2 do in these assays?
MBD2 DNA inh: 1.8; LEDGF integ inh: -1.6; TDP2 inh: 10.8; UHRF1 MBD2 ctr: 4.2
